IC50 and inhibition data for eight compounds are collected here from ChEMBL document CHEMBL1131048, “Antiviral activities of methylated nordihydroguaiaretic acids. 1. Synthesis, structure identification, and inhibition of tat-regulated HIV transactivation” (J Med Chem, 1998).

Common to all, as to conditions: Chlorocebus aethiops
Experiment [1] relates to COS-1. In words: Inhibitory activity against HIV Tat-regulated Transactivation in COS cells. The experiment is classed as functional, cell-based. The essentials:
(§1)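 COS cells in IMDM with 10% FBS, penicillin, streptomycin and Fungizone, 37 °C, 5% CO2, seeded in triplicate at ca. 1.5×10^5 cells/well and grown 24 h to 50% confluence. Calcium phosphate cotransfection with CMV-driven tat plasmid (0.20 µg/well) and HIV LTR-SEAP plasmid (0.40 µg/well) for 18 h. Compound then added in medium with 0.30% DMSO final, for 48 h.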

For experiment [2], the system named is COS-1. In words: Compound tested for inhibition of HIV Tat-regulated Transactivation in COS cells at a concentration of 100 uM. The experiment is classed as functional. An outline of the steps: as §1
The subject of experiment [3] is COS-1. Briefly: Compound tested for inhibition of HIV Tat-regulated Transactivation in COS cells at a concentration of 10 uM. Type of experiment: functional. An outline of the steps:
as §1

Experiment [4] relates to COS-1. Briefly: Compound tested for inhibition of HIV Tat-regulated Transactivation in COS cells at a concentration of 1 uM. The experiment is classed as functional. The essentials: as §1
Experiment [5] has as its system COS-1. Briefly: Compound tested for inhibition of HIV Tat-regulated Transactivation in COS cells at a concentration of 20 uM. Type of experiment: functional. The essentials: as §1
Experiment [6] deals with COS-1. Briefly: Compound tested for inhibition of HIV Tat-regulated Transactivation in COS cells at a concentration of 30 uM. Type of experiment: functional. An outline of the steps:
as §1

Experiment [7] has as its system COS-1. In words: Compound tested for inhibition of HIV Tat-regulated Transactivation in COS cells at a concentration of 60 uM. Type of experiment: functional. An outline of the steps:
as §1

The test system of experiment [8] is COS-1. Briefly: Compound tested for inhibition of HIV Tat-regulated Transactivation in COS cells at a concentration of 3 uM. Type of experiment: functional. The essentials: as §1

One may read the IC50 as the point on the concentration scale where inhibition reaches its midpoint. Read a high IC50 as a need for much substance. A word on the inhibition: it is the drop in the measured response relative to a control, in per cent. High values mean a response far below the control, low ones a response near the control.

In the experiment with COS-1 [1], `COc1ccc(C[C@@H](C)[C@@H](C)Cc2ccc(OC)c(O)c2)cc1O` [DIMETHYLNORDIHYDROGUARIERATE ACID] returned an IC50 of 29.9 µM. Besides, the inhibition at 100 µM in the experiment with COS-1 [2] was determined as 85.7%. Also, at 10 µM the inhibition in the experiment on COS-1 [3] was 19%. Moreover, the inhibition at 1 µM with COS-1 [4] amounted to 9.5%. The inhibition at 20 µM with COS-1 [5] was determined as 38%. In the experiment on COS-1 [6], this compound registered an inhibition at 30 µM of 52%. This compound also returned an inhibition at 60 µM in the experiment with COS-1 [7] of 70%. At 3 µM the inhibition in the experiment on COS-1 [8] was 8.7%.

In turn, `COc1cc(C[C@@H](C)[C@@H](C)Cc2ccc(O)c(O)c2)ccc1O` (racemic) came in with a concentration for half-maximal inhibition (IC50) with COS-1 [1] of 25 µM. The compound further yielded an inhibition at 100 µM in the experiment on COS-1 [2] of 92.3%. In the experiment with COS-1 [3], testing at 10 µM gave an inhibition of 20.7%. Also, 1 µM produced 9% inhibition in the experiment on COS-1 [4]. Further, the inhibition at 20 µM with COS-1 [5] was 38.5%. Also, the inhibition at 30 µM in the experiment with COS-1 [6] is 56.3%. The inhibition at 60 µM with COS-1 [7] is 83.3%. In the experiment with COS-1 [8], testing at 3 µM gave an inhibition of 7.3%.

As for `COc1cc(C[C@H](C)[C@H](C)Cc2ccc(OC)c(OC)c2)ccc1O` (racemic), the IC50 in the experiment with COS-1 [1] amounted to 13.7 µM. The inhibition at 100 µM with COS-1 [2] amounted to 87.7%. For the same compound, in the experiment with COS-1 [3], the inhibition at 10 µM is 45%. The compound further yielded an inhibition at 1 µM in the experiment on COS-1 [4] of 14.5%. Testing at 20 µM with COS-1 [5] gave an inhibition of 50.5%. Moreover, the inhibition at 30 µM in the experiment with COS-1 [6] was determined as 65%. 60 µM produced 76.3% inhibition in the experiment with COS-1 [7]. In addition, the inhibition at 3 µM in the experiment on COS-1 [8] is 26.7%.

In the experiment with COS-1 [1], `COc1ccc(C[C@@H](C)[C@@H](C)Cc2ccc(OC)c(OC)c2)cc1OC` [TERAMEPROCOL] showed an IC50 of 11.1 µM. In the experiment with COS-1 [2], this compound showed an inhibition at 100 µM of 90.3%. In addition, the inhibition at 10 µM in the experiment with COS-1 [3] was 45%. The compound also returned an inhibition at 1 µM with COS-1 [4] of 18.5%. The same compound displayed an inhibition at 20 µM with COS-1 [5] of 61%. The compound further had an inhibition at 30 µM in the experiment on COS-1 [6] of 70%. The compound further had an inhibition at 60 µM in the experiment with COS-1 [7] of 78.7%. Further, the inhibition at 3 µM in the experiment on COS-1 [8] came to 25.3%.

Turning to `COc1cc(C[C@@H](C)[C@@H](C)Cc2ccc(O)c(OC)c2)ccc1O` [MESODIHYDROGUAIARETIC ACID], in the experiment on COS-1 [1], the IC50 turned out to be 39 µM. The inhibition at 100 µM in the experiment on COS-1 [2] is 73.7%. Also, 10 µM produced 22.3% inhibition with COS-1 [3]. Also, the inhibition at 1 µM in the experiment with COS-1 [4] worked out at 5.5%. This compound also had an inhibition at 20 µM in the experiment on COS-1 [5] of 30.5%. Further, the inhibition at 30 µM in the experiment with COS-1 [6] was determined as 43%. This compound also registered an inhibition at 60 µM in the experiment on COS-1 [7] of 63.7%. In addition, the inhibition at 3 µM in the experiment on COS-1 [8] came to 10.3%.

On to `COc1ccc(C[C@@H](C)[C@@H](C)Cc2ccc(O)c(O)c2)cc1OC` (racemic), for which, in the experiment on COS-1 [1], the 50% inhibitory concentration (IC50) stood at 16.5 µM. In the experiment with COS-1 [2], this compound displayed an inhibition at 100 µM of 96%. Also, the inhibition at 10 µM in the experiment with COS-1 [3] was 20%. The compound also came in with an inhibition at 1 µM in the experiment with COS-1 [4] of 12.5%. The same compound returned an inhibition at 20 µM in the experiment on COS-1 [5] of 59%. This compound registered an inhibition at 30 µM with COS-1 [6] of 69.3%. In addition, the inhibition at 60 µM in the experiment on COS-1 [7] turned out to be 87.7%. Besides, testing at 3 µM with COS-1 [8] gave an inhibition of 14.3%.

In the experiment with COS-1 [1], `COc1ccc(C[C@H](C)[C@H](C)Cc2ccc(OC)c(OC)c2)cc1O` (racemic) displayed an IC50 of 14.3 µM. The same compound registered an inhibition at 100 µM in the experiment on COS-1 [2] of 88.3%. The same compound came in with an inhibition at 10 µM in the experiment with COS-1 [3] of 41.7%. For the same compound, the inhibition at 1 µM in the experiment on COS-1 [4] came to 16.5%. In addition, testing at 20 µM in the experiment with COS-1 [5] gave an inhibition of 52%. The compound also showed an inhibition at 30 µM with COS-1 [6] of 66%. The inhibition at 60 µM with COS-1 [7] was 78.3%. Moreover, the inhibition at 3 µM in the experiment with COS-1 [8] was 27%.

In the case of `COc1ccc(C[C@@H](C)[C@@H](C)Cc2ccc(O)c(O)c2)cc1O`, the IC50 with COS-1 [1] came to 30.8 µM. In addition, in the experiment on COS-1 [2], the inhibition at 100 µM was found to be 91.3%. The compound further displayed an inhibition at 10 µM with COS-1 [3] of 5%. Moreover, 1 µM produced 5% inhibition in the experiment on COS-1 [4]. Also, in the experiment on COS-1 [5], the inhibition at 20 µM is 27.5%. This compound showed an inhibition at 30 µM in the experiment with COS-1 [6] of 52%. Further, in the experiment with COS-1 [7], testing at 60 µM gave an inhibition of 73.7%. At 3 µM the inhibition in the experiment with COS-1 [8] was 2.3%.
